According to ChEMBL document CHEMBL1667760, “Synthesis and biological evaluation of 3,5-diaryl isoxazoline/isoxazole linked 2,3-dihydroquinazolinone hybrids as anticancer agents” (2011):
Calls of active or inactive are those of the source. No cut-off for these calls is given here.

Columns and labels:
[1] = system: OVCAR-8; assay: Cytotoxicity against human OVCAR8 cells after 48 hrs by sulforhodamine B assay; format: functional; conditions: OVCAR-8, 48 h
Method in brief: (§1)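 Run by the NCI 60-cell-line screen. A one-dose pre-test was done first, followed by the main test over a 5-log dose range (10^-4 to 10^-8 M). Results are reported as log molar GI50 (50% net growth inhibition), TGI (total growth inhibition) and LC50 (50% net cell death), with mean-graph midpoints across all lines.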

[2] = Cytotoxicity against human Hs 578T cells after 48 hrs by sulforhodamine B assay; format: functional; method in brief: as §1
[3] = system: ACHN; assay: Cytotoxicity against human ACHN cells after 48 hrs by sulforhodamine B assay; format: functional; method in brief: as §1
[4] = system: MCF7; assay: Cell cycle arrest in human MCF7 cells assessed as accumulation at G2/M phase at 5 uM after 24 hrs using propidium iodide staining by flow cytometry relative to control; format: functional
Method in brief: (§2)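 MCF-7 cells were seeded at 5×10^5 per 60 mm dish and grown 24 h. They were then exposed to 5 uM compound for a further 24 h, with untreated control cells alongside. Cells were trypsinised, fixed in ice-cold 70% ethanol (4 °C, 30 min), treated with 1 mg/ml RNase A (37 °C, 30 min) and stained with propidium iodide/citrate/Triton solution. DNA content was read by flow cytometry on 20,000 events.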

[5] = system: UACC-62; assay: Cytotoxicity against human UACC62 cells after 48 hrs by sulforhodamine B assay; format: functional; conditions: UACC-62, 48 h
Method in brief: (§3)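 NCI 60-cell-line panel screen of human tumor lines: a one-dose pre-test, then the main test over a 5-log range (10^-4–10^-8 M). GI50, TGI and LC50 are reported as log molar concentrations for 50% net growth inhibition, total growth inhibition and 50% net cell death. Mean graph midpoints are also calculated.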

[6] = system: HCT-15; assay: Cytotoxicity against human HCT15 cells after 48 hrs by sulforhodamine B assay; format: functional; conditions: HCT-15, 48 h; method in brief: as §1
[7] = system: TK-10; assay: Cytotoxicity against human TK10 cells after 48 hrs by sulforhodamine B assay; format: functional; conditions: TK-10, 48 h; method in brief: as §3
[8] = system: MCF7; assay: Induction of apoptosis in human MCF7 cells assessed as increase of cleaved PARP level at 5 uM after 24 hrs by Western blotting; format: functional, cell-based
Method in brief: (§4)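 MCF-7 cells, kept in DMEM with 10% fetal calf serum at 37 °C under 5% CO2, treated 24 h. Lysis in ice-cold RIPA with protease inhibitors; Bradford quantitation; 30 µg protein per lane on 12% SDS-PAGE, then PVDF. Primary antibodies (1:500) at 4 °C overnight; HRP secondary (1:2000); chemiluminescence detection; β-actin loading control.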

[9] = system: 786-0; assay: Cytotoxicity against human 786-0 cells after 48 hrs by sulforhodamine B assay; format: functional; conditions: 786-0, 48 h; method in brief: as §1
[10] = system: PC-3; assay: Cytotoxicity against human PC3 cells after 48 hrs by sulforhodamine B assay; format: functional; conditions: PC-3, 48 h
Method in brief: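 Cells were grown in RPMI 1640 with 10% FBS and 2 mM L-glutamine, plated at densities set by doubling time, and pre-incubated 24 h at 37 °C, 5% CO2. Drugs were tested at 0.1, 1, 10 and 100 µM in triplicate wells for 48 h continuous exposure. Cells were fixed with 10% TCA (final) and stained with 0.4% SRB. A540 was read against a 690 nm reference, and percent growth was calculated relative to control. Experiments were repeated three times.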

[11] = system: MCF7; assay: Cell cycle arrest in human MCF7 cells assessed as accumulation at G0 phase at 5 uM after 24 hrs using propidium iodide staining by flow cytometry relative to control; format: functional; method in brief: as §2
[12] = system: HCC 2998; assay: Cytotoxicity against human HCC2998 cells after 48 hrs by sulforhodamine B assay; format: functional; conditions: HCC 2998, 48 h; method in brief: as §1
[13] = system: HCT-116; assay: Cytotoxicity against human HCT116 cells after 48 hrs by sulforhodamine B assay; format: functional; conditions: HCT-116, 48 h; method in brief: as §1
[14] = system: OVCAR-3; assay: Cytotoxicity against human OVCAR3 cells after 48 hrs by sulforhodamine B assay; format: functional; conditions: OVCAR-3, 48 h; method in brief: as §1
[15] = system: NCI/ADR-RES; assay: Cytotoxicity against human NCI/ADR-RES cells after 48 hrs by sulforhodamine B assay; format: functional; method in brief: as §1
[16] = system: SR; assay: Cytotoxicity against human SR cells after 48 hrs by sulforhodamine B assay; format: functional; method in brief: as §3
[17] = system: MCF7; assay: Reduction of cyclin A expression in human MCF7 cells at 5 uM after 24 hrs by Western blotting; format: functional, cell-based; method in brief: as §4
[18] = system: OVCAR-5; assay: Cytotoxicity against human OVCAR5 cells after 48 hrs by sulforhodamine B assay; format: functional; conditions: OVCAR-5, 48 h; method in brief: as §1
[19] = system: CCRF-CEM; assay: Cytotoxicity against human CCRF-CEM cells after 48 hrs by sulforhodamine B assay; format: functional; method in brief: as §1
[20] = system: SNB-75; assay: Cytotoxicity against human SNB75 cells after 48 hrs by sulforhodamine B assay; format: functional; conditions: SNB-75, 48 h; method in brief: as §3
[21] = target: Tubulin (Homo sapiens) (UniProt P68371+Q9H4B7+P0DPH7+P68366+Q13509+Q71U36+P04350+Q3ZCM7+P07437+P68363+Q9BQE3+Q6PEY2+Q13885+Q9BVA1+Q9BUF5); assay: Inhibition of tubulin polymerization in human MCF7 cells assessed as disrupted microtubule organization at 5 uM after 48 hrs by microscopic analysis; format: cell-based
Method in brief: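 MCF-7 cells on coverslips incubated 48 h with or without compound. Fixed in 3% paraformaldehyde/0.02% glutaraldehyde, permeabilized in -20 °C methanol, blocked with 1% BSA. Stained with mouse monoclonal anti-tubulin and FITC secondary; confocal imaging to judge microtubule network integrity.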

[22] = system: IGROV-1; assay: Cytotoxicity against human IGROV1 cells after 48 hrs by sulforhodamine B assay; format: functional; conditions: IGROV-1, 48 h; method in brief: as §1
[23] = system: MDA-MB-435; assay: Cytotoxicity against human MDA-MB-435 cells after 48 hrs by sulforhodamine B assay; format: functional; conditions: MDA-MB-435, 48 h; method in brief: as §1
[24] = system: HOP-92; assay: Cytotoxicity against human HOP92 cells after 48 hrs by sulforhodamine B assay; format: functional; conditions: HOP-92, 48 h; method in brief: as §1
[25] = read-out: pLC50 (the source's name) (converted)

COc1cc(C2NC(=O)c3ccccc3N2)ccc1OCCCCCOc1c(OC)cc(C2=NOC(c3cc(OC)c(OC)c(OC)c3)C2)cc1OC (configuration not stated)
LC50 [1]: > 100 µM | GI50 ([1]; read-out: pGI50 (converted)): 24.5 µM | TGI ([1]; read-out: pTGI): > 100 µM | GI50 [2]: 16.6 µM | CC50 [2, 25]: > 100 µM | TGI ([2]; read-out: pTGI): > 100 µM | GI50 [3]: 0.324 µM | CC50 [3, 25]: > 100 µM | TGI ([3]; read-out: pTGI): > 100 µM | Activity [4]: 43.9% | GI50 [5]: 0.257 µM | CC50 [5, 25]: > 100 µM | TGI ([5]; read-out: pTGI): > 100 µM | GI50 [6]: 0.708 µM | CC50 [6, 25]: > 100 µM | TGI ([6]; read-out: pTGI): > 100 µM | GI50 [7]: > 100 µM | CC50 [7, 25]: > 100 µM | TGI ([7]; read-out: pTGI): > 100 µM | Activity [8]: Active | GI50 [9]: 23.4 µM | CC50 [9, 25]: > 100 µM | TGI ([9]; read-out: pTGI (converted)): 61.7 µM | LC50 [10]: > 100 µM | GI50 ([10]; read-out: pGI50 (converted)): 28.8 µM | TGI ([10]; read-out: pTGI): > 100 µM | Activity [11]: 1.57% | GI50 [12]: 19.1 µM | CC50 [12, 25]: > 100 µM | TGI ([12]; read-out: pTGI (converted)): 52.5 µM | GI50 [13]: 0.708 µM | CC50 [13, 25]: > 100 µM | TGI ([13]; read-out: pTGI (converted)): 40.7 µM | GI50 [14]: 12.9 µM | CC50 [14, 25]: > 100 µM | TGI ([14]; read-out: pTGI (converted)): 63.1 µM | GI50 [15]: 15.1 µM | CC50 [15, 25]: > 100 µM | TGI ([15]; read-out: pTGI): > 100 µM | GI50 [16]: 0.955 µM | CC50 [16, 25]: > 100 µM | TGI ([16]; read-out: pTGI): > 100 µM | Activity [17]: Active | GI50 [18]: 36.3 µM | CC50 [18, 25]: > 100 µM | TGI ([18]; read-out: pTGI): > 100 µM | GI50 [19]: 0.631 µM | CC50 [19, 25]: > 100 µM | TGI ([19]; read-out: pTGI): > 100 µM | GI50 [20]: 11.2 µM | CC50 [20, 25]: > 100 µM | TGI ([20]; read-out: pTGI): > 100 µM | inhibition [21]: Active | GI50 [22]: 1.12 µM | CC50 [22, 25]: > 100 µM | TGI ([22]; read-out: pTGI (converted)): 50.1 µM | GI50 [23]: 0.417 µM | CC50 [23, 25]: > 100 µM | TGI ([23]; read-out: pTGI): > 100 µM | GI50 [24]: 60.3 µM | CC50 [24, 25]: > 100 µM | TGI ([24]; read-out: pTGI): > 100 µM
